ChEMBL document CHEMBL4145447, “4-arylamidobenzyl substituted 5-bromomethylene-2(5H)-furanones for chronic bacterial infection” (Eur J Med Chem, 2018)

Assays:
[1] = biological target: Elastase (Pseudomonas aeruginosa (strain ATCC 15692 / PAO1 / 1C / PRS 101 / LMG12228)) (UniProt P14756); assay: Inhibition of Pseudomonas aeruginosa PAO1 GFP-fused quorum sensing lasB at 10 uM measured every 15 mins up to 12 hrs by GFP reporter gene assay relative to control
Procedure, shortened: (§1)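 GFP reporter strains of P. aeruginosa PAO1 (lasB-, rhlA- or pqsA-promoter fused to unstable gfp(ASV)) grown overnight in LB at 37 °C, 200 rpm, 18 h, then diluted 1:100. Culture mixed 1:1 with compound diluted in LB from 10 mM DMSO stock (0.1% DMSO final). Fluorescence (ex 485/em 528 nm) read every 15 min at 37 °C for ≥12 h.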

[2] = tested on: Pseudomonas aeruginosa PAO1; assay: Inhibition of Pseudomonas aeruginosa PAO1 GFP-fused quorum sensing rhlA at 10 uM measured every 15 mins up to 12 hrs by GFP reporter gene assay relative to control; procedure, shortened: as §1
[3] = biological target: T1, Anthranilate--CoA ligase (Pseudomonas aeruginosa (strain ATCC 15692 / DSM 22644 / CIP 104116 /JCM 14847 / LMG 12228 / 1C / PRS 101 / PAO1)) (UniProt Q9I4X3); assay: Inhibition of Pseudomonas aeruginosa PAO1 GFP-fused quorum sensing pqsA at 10 uM measured every 15 mins up to 12 hrs by GFP reporter gene assay relative to control; procedure, shortened: as §1
T1 sequence (whole entry): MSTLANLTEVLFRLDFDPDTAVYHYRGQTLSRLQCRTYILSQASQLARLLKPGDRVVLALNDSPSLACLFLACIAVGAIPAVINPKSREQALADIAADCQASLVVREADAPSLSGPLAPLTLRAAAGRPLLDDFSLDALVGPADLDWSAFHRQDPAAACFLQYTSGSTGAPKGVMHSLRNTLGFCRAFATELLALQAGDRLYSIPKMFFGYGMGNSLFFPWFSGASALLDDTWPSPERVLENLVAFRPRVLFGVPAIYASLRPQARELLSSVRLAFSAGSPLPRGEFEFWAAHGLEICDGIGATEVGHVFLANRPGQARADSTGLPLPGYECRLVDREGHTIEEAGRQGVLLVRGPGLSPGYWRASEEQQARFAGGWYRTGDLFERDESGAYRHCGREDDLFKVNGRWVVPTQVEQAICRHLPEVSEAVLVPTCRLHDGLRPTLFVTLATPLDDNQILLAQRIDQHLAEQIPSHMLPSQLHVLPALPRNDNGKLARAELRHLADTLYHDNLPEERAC

RAW264.7 [4] = assay: Anti-inflammatory activity in mouse RAW264.7 cells assessed as inhibition of LPS-induced NO production at 10 uM preincubated for 2 hrs followed by LPS stimulation and measured after 48 hrs by Griess method relative to control; format: functional
Procedure, shortened: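 RAW264.7 cells seeded at 5 × 10^4/well and cultured 18 h, then given 10 µM compound plus LPS 100 ng/mL for 48 h at 37 °C. Supernatant mixed 1:1 with Griess reagent (1% sulfanilamide, 0.1% naphthylethylenediamine in 5% phosphoric acid) for 10 min; nitrite read at OD540.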

[5] = Cytotoxicity against mouse RAW264.7 cells assessed as cell viability at 5 uM after 48 hrs by MTT assay relative to control; format: cell-based; settings: read-out: Activity
Procedure, shortened: (§2)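 MTT viability: RAW264.7 cells (4 × 10^4/well) in DMEM + 10% FBS exposed to compounds diluted in DMEM for 48 h. MTT 0.5 mg/mL added for 4 h in the dark, formazan dissolved in DMSO, read at 570 nm. Viability = treated/medium-only control × 100; three independent experiments.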

[6] = Cytotoxicity against mouse RAW264.7 cells assessed as cell viability at 10 uM after 48 hrs by MTT assay relative to control; format: cell-based; settings: read-out: Activity; procedure, shortened: as §2
RAW264.7 [7] = assay: Anti-inflammatory activity in mouse RAW264.7 cells assessed as inhibition of LPS-induced TNF-alpha production by measuring TNF-alpha level at 10 uM preincubated for 2 hrs followed by LPS stimulation and measured after 6 hrs by ELISA (reference value: 11922 +/- 628.4 pg/ml); format: functional
RAW264.7 [8] = assay: Anti-inflammatory activity in mouse RAW264.7 cells assessed as inhibition of LPS-induced TNF-alpha production by measuring TNF-alpha level at 10 uM preincubated for 2 hrs followed by LPS stimulation and measured after 12 hrs by ELISA (reference value: 21561.3 +/- 857 pg/ml); format: functional
RAW264.7 [9] = assay: Anti-inflammatory activity in mouse RAW264.7 cells assessed as inhibition of LPS-induced TNF-alpha production by measuring TNF-alpha level at 10 uM preincubated for 2 hrs followed by LPS stimulation and measured after 24 hrs by ELISA (reference value: 24216 +/- 498.7 pg/ml); format: functional
RAW264.7 [10] = assay: Anti-inflammatory activity in mouse RAW264.7 cells assessed as inhibition of LPS-induced IL-6 production by measuring […] level at 10 uM preincubated for 2 hrs followed by LPS stimulation and measured after 6 hrs by ELISA (reference value: 94.6 +/- 5.9 pg/ml); format: functional
RAW264.7 [11] = assay: Anti-inflammatory activity in mouse RAW264.7 cells assessed as inhibition of LPS-induced IL-6 production by measuring […] level at 10 uM preincubated for 2 hrs followed by LPS stimulation and measured after 12 hrs by ELISA (reference value: 175.2 +/- 10.2 pg/ml); format: functional
Mus musculus [12] = assay: Anti-inflammatory activity in LPS-induced sepsis shock mouse model assessed as survival rate at 20 mg/kg, iv pretreated daily for 5 days followed LPS treatment on day 5 at 1 hr post last dose and measured after 7 days relative to control; format: functional
Procedure, shortened: (§3)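 Male SPF mice, randomly grouped, dosed i.v. with compound dissolved in DMSO and diluted in physiological saline; vehicle group given a similar volume. LPS was injected on day 5, 1 h after the last administration. Survival was recorded every 12 h for 7 days after LPS, with 11 animals per group per figure legend.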

Mus musculus [13] = assay: Anti-inflammatory activity in LPS-induced sepsis shock mouse model assessed as survival rate at 1 mg/kg, iv pretreated daily for 5 days followed LPS treatment on day 5 at 1 hr post last dose and measured after 7 days relative to control; format: functional; procedure, shortened: as §3
RAW264.7 [14] = assay: Anti-inflammatory activity in mouse RAW264.7 cells assessed as inhibition of LPS-induced IL-6 production by measuring IL-6 level at 10 uM preincubated for 2 hrs followed by LPS stimulation and measured after 24 hrs by ELISA (reference value: 407.6 +/- 16.7 pg/ml)

Elastase (Pseudomonas aeruginosa (strain ATCC 15692 / PAO1 / 1C / PRS 101 / LMG12228)), sequence (P14756 198-498 limits assumed): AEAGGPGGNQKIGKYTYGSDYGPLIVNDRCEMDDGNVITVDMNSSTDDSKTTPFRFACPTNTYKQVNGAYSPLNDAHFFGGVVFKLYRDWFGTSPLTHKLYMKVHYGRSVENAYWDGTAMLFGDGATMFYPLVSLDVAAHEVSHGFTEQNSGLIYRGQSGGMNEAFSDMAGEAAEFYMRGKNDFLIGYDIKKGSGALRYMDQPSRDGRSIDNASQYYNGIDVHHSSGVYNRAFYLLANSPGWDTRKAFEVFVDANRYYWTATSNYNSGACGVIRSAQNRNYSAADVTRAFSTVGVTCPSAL

| SMILES | inhibition [1] [%] | inhibition [2] [%] | inhibition [3] [%] | inhibition at 10 µM (RAW264.7 [4]) [%] | further results |
| --- | --- | --- | --- | --- | --- |
| O=C1C=C(Cc2ccc(NC(=O)c3cccs3)cc2)C(=CBr)O1 | 10.2 | 23.9 | 20.3 | 54.2 |  |
| O=C(CCc1ccccc1)Nc1ccc(CC2=CC(=O)OC2=CBr)cc1 | 14.9 | 15.2 | 20.6 | 64.8 |  |
| O=C(Nc1ccccc1)c1cc([N+](=O)[O-])ccc1Cl |  |  |  |  | viability at 48 h, 5 µM [5]: 99.1% |
| COc1cc(CC(=O)Nc2ccc(CC3=CC(=O)OC3=C(Br)Br)cc2)cc(OC)c1OC | 9.79 | 7.66 | 19.5 | 21.2 |  |
| Cc1ccc(CC(=O)Nc2ccc(CC3=CC(=O)OC3=CBr)cc2)cc1 | 19 | 18.2 | 29.8 | 29.4 |  |
| COc1ccc(CC(=O)Nc2ccc(CC3=CC(=O)OC3=CBr)cc2)cc1 | 14.8 | 11.8 | 26.4 | 39.3 |  |
| O=C(Cc1ccc(F)cc1)Nc1ccc(CC2=CC(=O)OC2=C(Br)Br)cc1 | 9.49 | 15.9 | 20 | 59.2 |  |
| O=C1C=C(Cc2ccc(NC(=O)c3ccccc3)cc2)C(=CBr)O1 | 16.1 | 17.2 | 34.5 | 46.2 |  |
| O=C1C=C(Br)/C(=C/Br)O1 | 21.4 | 24 | 20.2 |  |  |
| O=C1C=C(Cc2ccc(NC(=O)c3ccccc3)cc2)C(=C(Br)Br)O1 | 21.2 | 20.2 | 28.2 | 30.3 |  |
| O=C(/C=C/c1ccccc1)Nc1ccc(CC2=CC(=O)OC2=C(Br)Br)cc1 | 9.48 | 18.1 | 16.2 | 54.4 |  |
| Cc1ccc(CC(=O)Nc2ccc(CC3=CC(=O)OC3=C(Br)Br)cc2)cc1 | 14.2 | 16.4 | 24.5 | 19 |  |
| COc1ccc(/C=C/C(=O)Nc2ccc(CC3=CC(=O)OC3=C(Br)Br)cc2)cc1 | 5.03 | 12.9 | 21.9 | 44.3 |  |
| O=C(Cc1ccccc1)Nc1ccc(CC2=CC(=O)OC2=C(Br)Br)cc1 | 19.2 | 19.2 | 24.8 | 44.1 |  |
| O=C1C=C(Cc2ccc(NC(=O)c3ccco3)cc2)C(=CBr)O1 | 17.3 | 13.6 | 20.4 | 59.9 |  |
| COc1ccc(CC(=O)Nc2ccc(CC3=CC(=O)OC3=C(Br)Br)cc2)cc1 | 11.8 | 13.8 | 20.6 | 25.2 |  |
| O=C(Cc1c(Cl)cccc1Cl)Nc1ccc(CC2=CC(=O)OC2=CBr)cc1 | 16.9 | 15.2 | 17.6 | 66.6 |  |
| CN(CCOc1ccc(CC2SC(=O)NC2=O)cc1)c1ccccn1 (stereo not given) [ROSIGLITAZONE] | 7.43 | 15.5 | 9.19 | 16.6 | viability at 48 h, 10 µM [6]: 99%; Activity (RAW264.7 [7]): 11311.3 pg/mL; Activity (RAW264.7 [8]): 20616 pg/mL; Activity (RAW264.7 [9]): 22226 pg/mL; Activity (RAW264.7 [10]): 64.8 pg/mL; Activity (RAW264.7 [11]): 140 pg/mL; survival at 20 mg/kg (Mus musculus [12]): 45.5%; survival at 1 mg/kg (Mus musculus [13]): 36.5%; Activity (RAW264.7 [14]): 345.6 pg/mL |
| COc1cc(CC(=O)Nc2ccc(CC3=CC(=O)OC3=CBr)cc2)cc(OC)c1OC | 8.53 | 5.57 | 20.3 | 34.3 |  |
| O=C(CCc1ccccc1)Nc1ccc(CC2=CC(=O)OC2=C(Br)Br)cc1 | 11 | 19.5 | 22.9 | 48.1 |  |
| O=C1C=C(Cc2ccc(NC(=O)c3ccco3)cc2)C(=C(Br)Br)O1 | 22.9 | 23.6 | 34.6 | 44.5 |  |
| O=C(Cc1ccc(Br)cc1)Nc1ccc(CC2=CC(=O)OC2=C(Br)Br)cc1 | 10.4 | 20 | 27.9 | 50.7 |  |
| O=C(Cc1ccc(Br)cc1)Nc1ccc(CC2=CC(=O)OC2=CBr)cc1 | 24.9 | 17.2 | 40.8 | 64.9 |  |
| COc1ccc(C=CC(=O)Nc2ccc(CC3=CC(=O)O/C3=C/Br)cc2)cc1 | 12.2 | 10.6 | 24.3 | 61 |  |
| COc1ccc2c(c1)c(CC(=O)O)c(C)n2C(=O)c1ccc(Cl)cc1 [INDOMETHACIN] |  |  |  | 29.4 | Activity (RAW264.7 [7]): 10850 pg/mL; Activity (RAW264.7 [8]): 19664 pg/mL; Activity (RAW264.7 [9]): 20772 pg/mL; Activity (RAW264.7 [10]): 59.6 pg/mL; Activity (RAW264.7 [11]): 120.7 pg/mL; Activity (RAW264.7 [14]): 286.6 pg/mL |
| O=C(Cc1ccccc1)Nc1ccc(CC2=CC(=O)OC2=CBr)cc1 | 18 | 17.3 | 25.8 | 59.5 |  |
| O=C(Cc1c(Cl)cccc1Cl)Nc1ccc(CC2=CC(=O)OC2=C(Br)Br)cc1 | 19.1 | 19.2 | 19.3 | 53.5 |  |
| O=C1C=C(Cc2ccc(NC(=O)c3cccs3)cc2)C(=C(Br)Br)O1 | 20 | 19.6 | 26.4 | 39.9 |  |
